Where “and” joins values, the source holds several entries; their conditions need not be identical. Equal values may be shown once.
Columns and labels:
HEK-293T = assay: Multiplex assay against HEK293T; type: toxicity, cell-based; settings: human, number of replicates 2
In short: (§1)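 Phenotypes for tubulin, mitochondrial mass and membrane permeability are expressed as per cents of healthy-nucleus cells. Cells were stained live at seeding with Hoechst33342, BioTracker Green Microtubule Cytoskeleton Dye, MitoTracker Red and Annexin V Alexa Fluor 680, then imaged after compound addition on a CQ1 microscope at 37°C and 5% CO2. Machine-learning gating in CellPathfinder separated Hoechst high-intensity objects from normal cells, divided normal cells by nuclear state (healthy, pyknosed, fragmented) and divided pyknosed cells into mitotic or apoptotic.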

U2OS = assay: Multiplex assay against U2OS; type: toxicity, cell-based; settings: human, number of replicates 2; in short: as §1
[1] = 24 h, 1 µM, compound concentration 1 uM
[2] = 24 h, 10 µM, compound concentration 10 uM
[3] = 48 h, 1 µM, compound concentration 1 uM
[4] = 48 h, 10 µM, compound concentration 10 uM
[5] = 12 h, 1 µM, compound concentration 1 uM
[6] = 12 h, 10 µM, compound concentration 10 uM

With `COc1ccc(CC[C@@H](OC(=O)[C@@H]2CCCCN2C(=O)[C@H](c2cc(OC)c(OC)c(OC)c2)C2CCCCC2)c2cccc(OCCN3CCOCC3)c2)cc1OC` the “Population Mitochondria Different-Phenotype (%)” value (HEK-293T; [1]) was 12% and 18%, the “Population Mitotic Cells (%)” value (HEK-293T; [1]) was 53% and 55% and the “Population Normal (%)” value (HEK-293T; [1]) was 89% and 91%. For the same compound, the “Population Pyknosed Nuclei (%)” value (HEK-293T; [1]) was 8%, the “Population Tubulin-Different-Phenotype (%)” value (HEK-293T; [1]) was 64% and 80% and the “Total Cell Count” value (HEK-293T; [1]) was 873 and 879. The “Population Apoptotic (%)” value (HEK-293T; [2]) was 72% and 63%, the “Population Fragmented Nuclei (%)” value (HEK-293T; [2]) was 2% and the “Population Healthy Nuclei (%)” value (HEK-293T; [2]) was 82% and 81%. The “Population Hoechst High Intensity Objects (%)” value (HEK-293T; [2]) was 8% and 13%, the “Population Membrane Permeable-Phenotype (%)” value (HEK-293T; [2]) was 0% and the “Population Mitochondria Different-Phenotype (%)” value (HEK-293T; [2]) was 89% and 88%. The “Population Mitotic Cells (%)” value (HEK-293T; [2]) was 27% and 36%, the “Population Normal (%)” value (HEK-293T; [2]) was 91% and 86% and the “Population Pyknosed Nuclei (%)” value (HEK-293T; [2]) was 14% and 15%. The “Population Tubulin-Different-Phenotype (%)” value (HEK-293T; [2]) was 56% and 52%, the “Total Cell Count” value (HEK-293T; [2]) was 512 and 487 and the “Population Apoptotic (%)” value (HEK-293T; [3]) was 30% and 18%. The “Population Fragmented Nuclei (%)” value (HEK-293T; [3]) was 8% and 13%, the “Population Healthy Nuclei (%)” value (HEK-293T; [3]) was 87% and 83% and the “Population Hoechst High Intensity Objects (%)” value (HEK-293T; [3]) was 9% and 8%. For the same compound, the “Population Membrane Permeable-Phenotype (%)” value (HEK-293T; [3]) was 6%, the “Population Mitochondria Different-Phenotype (%)” value (HEK-293T; [3]) was 5% and 4% and the “Population Mitotic Cells (%)” value (HEK-293T; [3]) was 69% and 81%. The “Population Normal (%)” value (HEK-293T; [3]) was 90% and 91%, the “Population Pyknosed Nuclei (%)” value (HEK-293T; [3]) was 3% and 2% and the “Population Tubulin-Different-Phenotype (%)” value (HEK-293T; [3]) was 67% and 48%. For the same compound, the “Total Cell Count” value (HEK-293T; [3]) was 1619 and 1643, the “Population Apoptotic (%)” value (HEK-293T; [4]) was 84% and 73% and the “Population Fragmented Nuclei (%)” value (HEK-293T; [4]) was 3% and 5%. For the same compound, the “Population Healthy Nuclei (%)” value (HEK-293T; [4]) was 84% and 83%, the “Population Hoechst High Intensity Objects (%)” value (HEK-293T; [4]) was 9% and 11% and the “Population Membrane Permeable-Phenotype (%)” value (HEK-293T; [4]) was 1%. The “Population Mitochondria Different-Phenotype (%)” value (HEK-293T; [4]) was 79% and 83%, the “Population Mitotic Cells (%)” value (HEK-293T; [4]) was 15% and 26% and the “Population Normal (%)” value (HEK-293T; [4]) was 90% and 88%. The “Population Pyknosed Nuclei (%)” value (HEK-293T; [4]) was 11%, the “Population Tubulin-Different-Phenotype (%)” value (HEK-293T; [4]) was 62% and 60% and the “Total Cell Count” value (HEK-293T; [4]) was 551 and 526. The “Population Apoptotic (%)” value (U2OS; [5]) was 66% and 51%, the “Population Fragmented Nuclei (%)” value (U2OS; [5]) was 10% and 3% and the “Population Healthy Nuclei (%)” value (U2OS; [5]) was 64% and 82%. For the same compound, the “Population Hoechst High Intensity Objects (%)” value (U2OS; [5]) was 0%, the “Population Membrane Permeable-Phenotype (%)” value (U2OS; [5]) was 33% and 21% and the “Population Mitochondria Different-Phenotype (%)” value (U2OS; [5]) was 16% and 37%. For the same compound, the “Population Mitotic Cells (%)” value (U2OS; [5]) was 33% and 48%, the “Population Normal (%)” value (U2OS; [5]) was 100% and 99% and the “Population Pyknosed Nuclei (%)” value (U2OS; [5]) was 24% and 13%. The “Population Tubulin-Different-Phenotype (%)” value (U2OS; [5]) was 45% and 43%, the “Population Apoptotic (%)” value (U2OS; [6]) was 100% and 70% and the “Population Healthy Nuclei (%)” value (U2OS; [6]) was 56% and 81%. For the same compound, the “Population Hoechst High Intensity Objects (%)” value (U2OS; [6]) was 2% and 0%, the “Population Membrane Permeable-Phenotype (%)” value (U2OS; [6]) was 82% and 57% and the “Population Mitochondria Different-Phenotype (%)” value (U2OS; [6]) was 47% and 40%. For the same compound, the “Population Normal (%)” value (U2OS; [6]) was 97% and 99%, the “Population Pyknosed Nuclei (%)” value (U2OS; [6]) was 14% and the “Population Tubulin-Different-Phenotype (%)” value (U2OS; [6]) was 100% and 98%. The “Population Apoptotic (%)” value (U2OS; [1]) was 60% and 75%, the “Population Fragmented Nuclei (%)” value (U2OS; [1]) was 11% and 3% and the “Population Healthy Nuclei (%)” value (U2OS; [1]) was 65% and 77%. The “Population Hoechst High Intensity Objects (%)” value (U2OS; [1]) was 0%, the “Population Membrane Permeable-Phenotype (%)” value (U2OS; [1]) was 21% and 18% and the “Population Mitotic Cells (%)” value (U2OS; [1]) was 40% and 24%. For the same compound, the “Population Normal (%)” value (U2OS; [1]) was 100%, the “Population Pyknosed Nuclei (%)” value (U2OS; [1]) was 23% and 18% and the “Population Tubulin-Different-Phenotype (%)” value (U2OS; [1]) was 28% and 35%. For the same compound, the “Population Apoptotic (%)” value (U2OS; [2]) was 73% and 96%, the “Population Fragmented Nuclei (%)” value (U2OS; [2]) was 22% and 9% and the “Population Healthy Nuclei (%)” value (U2OS; [2]) was 43% and 67%. The “Population Hoechst High Intensity Objects (%)” value (U2OS; [2]) was 0%, the “Population Membrane Permeable-Phenotype (%)” value (U2OS; [2]) was 89% and 86% and the “Population Mitochondria Different-Phenotype (%)” value (U2OS; [2]) was 42% and 39%. The “Population Normal (%)” value (U2OS; [2]) was 100% and 99%, the “Population Pyknosed Nuclei (%)” value (U2OS; [2]) was 34% and 23% and the “Population Tubulin-Different-Phenotype (%)” value (U2OS; [2]) was 100% and 99%. The “Population Apoptotic (%)” value (U2OS; [3]) was 57% and 87%, the “Population Fragmented Nuclei (%)” value (U2OS; [3]) was 10% and 3% and the “Population Healthy Nuclei (%)” value (U2OS; [3]) was 55% and 75%. The “Population Hoechst High Intensity Objects (%)” value (U2OS; [3]) was 0%, the “Population Membrane Permeable-Phenotype (%)” value (U2OS; [3]) was 9% and 12% and the “Population Mitochondria Different-Phenotype (%)” value (U2OS; [3]) was 15% and 37%. For the same compound, the “Population Normal (%)” value (U2OS; [3]) was 100% and 99%, the “Population Pyknosed Nuclei (%)” value (U2OS; [3]) was 35% and 21% and the “Population Tubulin-Different-Phenotype (%)” value (U2OS; [3]) was 24% and 37%. The “Population Apoptotic (%)” value (U2OS; [4]) was 96% and 91%, the “Population Fragmented Nuclei (%)” value (U2OS; [4]) was 22% and 10% and the “Population Healthy Nuclei (%)” value (U2OS; [4]) was 25% and 51%. For the same compound, the “Population Hoechst High Intensity Objects (%)” value (U2OS; [4]) was 4% and 1%, the “Population Membrane Permeable-Phenotype (%)” value (U2OS; [4]) was 91% and the “Population Mitochondria Different-Phenotype (%)” value (U2OS; [4]) was 33% and 42%. For the same compound, the “Population Mitotic Cells (%)” value (U2OS; [4]) was 4% and 8%, the “Population Normal (%)” value (U2OS; [4]) was 96% and 98% and the “Population Pyknosed Nuclei (%)” value (U2OS; [4]) was 52% and 37%. For the same compound, the “Population Tubulin-Different-Phenotype (%)” value (U2OS; [4]) was 100%.

From ChEMBL document CHEMBL5303300, “EUbOPEN Chemogenomics Library - Multiplex” (2023)
